Screening results: PubChem, several laboratories
A selection: hits, their analogues and other compounds. The true share with any hit is near 3.6%.
Measles CPE – compounds protecting cells from measles virus cytopathic effect, primary screen, measles RdRp inhibitor project, single point, MLSMR library, absorbance; AID 841, 2007; protection (pct of control), % at 4 µM; 140,000 compounds, 1.5% hits; Measles virus-infected cells, CPE protection; in the data active = protection mostly above about 24%, no sharp cut-off; inactive = mostly below about 26%
Yeast growth inh – growth inhibitors of yeast BB579 in restrictive medium, primary screen, yeast lifespan-shortening project, S. cerevisiae | OD615, 48 h | inhibition, % at 10 µM | 140,000 compounds, 0.51% hits | AID 804, 2007;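 active = inhibition above a set limit, 3 SD over the mean compound inhibition, cut at about 44% in these data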
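Detection: OD615 turbidity measurement; Material: Saccharomyces cerevisiae DeaD strain BB579, replicative lifespan model yeast; Timing: 48 h exposure, 30 °C; Doses: single 10 µM dose; Medium: CSMM-D restrictive synthetic medium containing dextrose (glucose); Controls: amphotericin B at 10 µg/mL as positive control.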
Yeast life ext – compounds extending yeast replicative lifespan, primary screen, S. cerevisiae, OD615; S. cerevisiae growth with nicotinamide; deaD strain in restrictive glucose medium; inhibition of the nicotinamide effect, % at 10 µM; 130,000 compounds, 0.68% hits; AID 775, 2007;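 active = inhibition above a set limit, placed 3 SD over the median of all compounds, cut at about 26% in these data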
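assay system = DeaD-strain S. cerevisiae | measured by = absorbance at 615 nm | probe or stimulus = nicotinamide 1.5 mM | buffer or medium = CSMM-D glucose medium, restrictive | times = 48 h at 30 °C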
RAM inhibit – inhibitors of the yeast RAM network, primary screen, dse1pr::URA3 reporter, 5-FOA selection | S. cerevisiae dse1pr::URA3 reporter, 5-FOA growth OD615, 2 d; analog-sensitive cbk1-as2 kinase mutant strain | inhibition, % at 50 µM | 190,000 compounds, 1.8% hits;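 active = inhibition above a set limit, 3 SD over mean compound inhibition, cut at about 8.4% in these data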;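 also: inhibition rescues growth on 5-FOA so higher OD means more RAM inhibition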
Phagocyt inh – inhibitors of macrophage phagocytosis, primary screen, imaging, J774A.1 cells, IgG beads. J774A.1 macrophage IgG-bead phagocytosis. inhibition, % at 5 µM. 110,000 compounds, 0.07% hits. AID 1029, 2008;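 active = inhibition above the mean of the plate negative controls plus 5 SD, cut at about 13% in these data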;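 also: phagocytic index as fraction of beads internalized from green versus red external bead signal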
Each line names hits and unclear results; the compound was inactive in the other large screens.

CC(=O)Nc1ccc(Sc2ncnc3scc(-c4ccccc4)c23)cc1	none
CC(=O)c1ccc(N2CCN(Cc3nc(Cc4ccccc4)no3)CC2)cc1	none (no result: Measles CPE, Yeast growth inh, Yeast life ext, Phagocyt inh)
O=S(=O)(c1ccc(Cl)c(NC(=S)Nc2cccc(O)c2)c1)N1CCOCC1	Yeast life ext 27
CCOc1ccc(S(=O)(=O)Nc2cccc(C(=O)N3CCN(c4ccc(OC)cc4)CC3)c2)cc1	Measles CPE 84
Cc1cc(C)cc(-c2nc(-c3ccncc3)no2)c1	none (no result: Phagocyt inh)
O=C(CCc1ccc(S(=O)(=O)NC2CCCCC2)cc1)N(Cc1ccccc1)Cc1ccccc1	RAM inhibit 11 (no result: Phagocyt inh)
CSCCC(NC(=O)c1cccc(S(=O)(=O)N2CCOCC2)c1)C(=O)Nc1cccc(C)c1 (stereo not given)	none
C/C(=C\C(=O)c1ccccc1)Nc1ccc2c(c1)OCO2	Measles CPE 30
Cc1ccc(S(=O)(=O)Cn2nnnc2C(C)N2CCN(C(=O)c3ccco3)CC2)cc1 (stereo not given)	Measles CPE 56
O=C(COc1ccc(F)cc1Br)NCc1ccccn1	none
CCSc1c(-c2ccccc2)nc2c(C)cccc2c1C(=O)O	none
CCN1CCc2c(sc3c2c(NCc2ccco2)nc2nnnn23)C1	Measles CPE 35
CCOC(=O)c1c(NC(=O)c2cccs2)sc(C)c1CC	RAM inhibit 11
O=C(Nc1ccc2oc(-c3ccncc3)nc2c1)c1cccs1	Measles CPE 42
COC(=O)c1ccc(=O)n(Cc2ccco2)c1	none (no result: Phagocyt inh)
CSCCC(NS(=O)(=O)c1ccc(Cl)c(Cl)c1)C(=O)O (stereo not given)	none (no result: Measles CPE, Yeast growth inh, Yeast life ext, Phagocyt inh)
Oc1cccc(/C=N/NC(=S)Nc2cccnc2)c1O	Yeast growth inh 53
CCOC(=O)c1[nH]c2ccc(OC)cc2c1NC(=S)N1CCN(c2ccccc2)CC1	Measles CPE 31
Cc1cc2ncn(C(=O)c3cc(-c4ccccc4)nc4ccccc34)c2cc1C	Measles CPE 29
Fc1ccc(-c2csc3ncnc(N4CCc5ccccc5C4)c23)cc1	RAM inhibit 9.1
O=C(O)c1cccc(NC(CNS(=O)(=O)c2ccc(Cl)cc2)c2ccccc2)c1 (stereo not given)	none (no result: Measles CPE, Yeast growth inh, Yeast life ext, Phagocyt inh)
Cc1nn(C(=O)c2ccco2)c(C)c1Sc1ccccc1	none (no result: Phagocyt inh)
O=C(Nc1cccc(C(F)(F)F)c1)C(Sc1cccc[n+]1[O-])c1ccccc1 (stereo not given)	Yeast growth inh 59
CCCS(=O)(=O)c1nnnn1-c1cccc(OC)c1	Yeast growth inh 96
O=C(CSc1ccc(F)cc1)NC1CCCCC1	none (no result: Measles CPE, Yeast growth inh, Yeast life ext, Phagocyt inh)
CC(C)Oc1ccc(C(=O)Nc2ccc(C(F)(F)F)n(C)c2=O)cc1	none
CSc1ccc(-c2c(C#N)c(N)nc3c2CCCC3)cc1	Measles CPE 40
CC(C)(C)SCCNC(=O)Nc1ccccc1	Measles CPE 35
Cc1nn(C(=O)c2ccco2)c(C)c1Sc1ccc(Br)cc1	RAM inhibit 8.8
Cc1ccc(NC(=S)N(Cc2cccc(Br)c2)CC2CCC(C(=O)O)CC2)cc1Cl (stereo not given)	none (no result: Measles CPE, Yeast growth inh, Yeast life ext, Phagocyt inh)
c1ccc(N(c2ccccc2)c2nc(-n3ccnc3)nc(-n3ccnc3)n2)cc1	Yeast growth inh 92
Cc1[nH]n(-c2ccccc2)c(=O)c1/C=N/c1ccccn1	none (no result: Phagocyt inh)
CCc1nc2ccccc2c(=O)n1NC(=O)c1c(O)c2cccc3c2n(c1=O)CCC3	Yeast growth inh 83
O=C(NC1CCCCCC1)C1CCN(c2nc3ccccc3o2)CC1	Measles CPE 32
CCCn1[nH]cc(SC)c(=O)c1=O	Yeast life ext 42
CC(=O)/C(C#N)=C1\NC(=O)C(Cc2ccccc2Cl)S1 (stereo not given)	Measles CPE 38 (no result: Phagocyt inh)
O=C(Nc1cccnc1)c1c(O)c2cccc3c2n(c1=O)CC3	Yeast life ext 62
Cc1ccc(NC(=S)NCCc2c[nH]c3ccccc23)cc1	none (no result: Phagocyt inh)
Cc1cc(Nc2nn(C)c(N)c2C#N)ccc1F	none (no result: Measles CPE, Yeast growth inh, Yeast life ext, Phagocyt inh)
Cc1cccc(C)c1NC(=O)c1ccc(-c2ccc(Cl)cc2Cl)o1	none
C/C=C/C(=O)OCC(=O)Nc1c(Cl)cccc1Cl	Measles CPE 30
Cc1ccc(NC(=O)Nc2ccccc2C(=O)NCc2ccccc2)cc1	none
CCOC(=O)c1c(NC(=S)Nc2ccc(Cl)cc2)sc2c1CCN(C)C2	Yeast growth inh 98
N#C/C(=C/c1ccc(CNC(=O)C(=O)Nc2cc(Cl)cc(Cl)c2)o1)C(=O)NCc1cccnc1	RAM inhibit 8.6 (no result: Phagocyt inh)
CC/C(=N\NC(=O)c1ccc(N(C)C)cc1)c1ccccc1	none
O=C1c2ccccc2C(=O)N1OCc1ccccc1	Yeast life ext 72
N#Cc1nc(-c2cccc3ccccc23)oc1N1CCCCC1	none
Cc1cccc(C)c1OCC(=O)OC/C(O)=C(\C#N)c1nc2ccccc2[nH]1	none
CC(C)Sc1nc(N)nc(-c2cccs2)c1C#N	Yeast growth inh 76
COc1ccc(Cc2nc(-c3ccccc3)no2)cc1	none
COc1ccc(Cl)cc1-c1nc(-c2ccc(NC(=O)c3cccs3)cc2)no1	none
Cc1ccc(C(=O)N/C(=C/c2ccco2)C(=O)OCN2C(=O)c3ccccc3C2=O)cc1	none
Cc1ccc(NC(=O)C(=O)NCc2ccc(/C=C(/C#N)C(=O)NCc3cccnc3)o2)cc1	none (no result: Phagocyt inh)
O=C1/C(=C\c2ccco2)SC(=S)N1c1ccc(O)cc1	Measles CPE 39
CN(C)c1ccc(-c2nn3c(-c4ccc(Cl)cc4)nnc3s2)cc1	none
N#Cc1nc(Cc2ccccc2)oc1N1CCN(c2ccccc2)CC1	none
CC(C)(C)NC(=O)C(OC(=O)c1cccs1)c1ccc(F)cc1 (stereo not given)	none (no result: Measles CPE, Yeast growth inh, Yeast life ext, Phagocyt inh)
CN(C)c1ccc(-c2nn3c(C4CCCCC4)nnc3s2)cc1	RAM inhibit 8.6
COc1ccc(/C=C(/NC(=O)c2ccc(OC)cc2)C(=O)NCCc2c[nH]c3ccccc23)cc1	RAM inhibit 8.5
Cc1cccc(NC(=O)NC(C)C(c2ccccc2)N2CCN(C)CC2)c1 (stereo not given)	none (no result: Measles CPE, Yeast growth inh, Yeast life ext, Phagocyt inh)
CC(C)CNC(=S)N1CCC(NC(=O)c2ccco2)CC1	none (no result: Measles CPE, Yeast growth inh, Yeast life ext, Phagocyt inh)
CCC(=O)Nc1cc(C(=O)OCC(=O)c2ccc(Cl)cc2Cl)ccc1C	none
N#Cc1nc(COc2ccc(F)cc2)oc1N1CCC(Cc2ccccc2)CC1	RAM inhibit 9.9
Cc1c(/C=C/C(=O)c2ccccc2)cnn1C	none (no result: Phagocyt inh)
